The source made the active and inactive calls. The calls are words filed in the database; no cut-off is given here.
Experiments:
PC-3 [1] = test: Cytotoxicity against human PC3 cells at 1 uM after 48 hrs by sulforhodamine B assay; type: functional
In short: (§1)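 Cells kept in RPMI-1640 with 10% FCS and 1% penicillin-G at 37 °C under 5% CO2. Seeded at 8000–14 000 cells/100 μL and exposed for 48 h. Fixed with ice-cold TCA for 1 h at 4 °C, then water-washed and stained with 0.4% SRB for 0.5 h at room temperature. Unbound dye removed with 1% acetic acid; bound dye dissolved in 10 mM Tris (pH 10.05) and read at 540 nm.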

HL-60 [2] = test: Induction of apoptosis in human HL60 cells assessed as condensation, smoothening of the cell surface, blebbing of plasma membrane at 30 uM after 30 hrs by scanning electron microscopy; type: functional, cell-based
SK-HEP1 = test: Cytotoxicity against human SKHEP1 cells at 50 uM after 48 hrs by sulforhodamine B assay; type: functional; in short: as §1
HL-60 [3] = test: Induction of apoptosis in human HL60 cells assessed as condensation, smoothening of the cell surface, blebbing of plasma membrane and formation of apoptotic bodies at 50 uM after 30 hrs by scanning electron microscopy; type: functional, cell-based
Tubulin (Homo sapiens) [4] = molecular target: T1, Tubulin (Homo sapiens) (UniProt P68371+Q9H4B7+P0DPH7+P68366+Q13509+Q71U36+P04350+Q3ZCM7+P07437+P68363+Q9BQE3+Q6PEY2+Q13885+Q9BVA1+Q9BUF5); test: Inhibition of tubulin in human THP1 cells assessed as disruption and loss of microtubule organization at 50 uM after 48 hrs by immunofluorescence microscopic analysis; type: cell-based; conditions: THP-1
In short: (§2)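 THP-1 seeded at 1 × 10^5 cells/well on coverslips and allowed to adhere for 24 h before treatment. Fixed in 4% paraformaldehyde for 10 min, permeabilized with 0.5% Triton-X for 5 min and blocked with 10% goat serum. Probed with anti-α-tubulin (1:100, 1 h) then Alexa Fluor 488 secondary (1:500, 1 h), counterstained with DAPI 1 μg/mL and imaged by confocal microscopy. Three separate experiments.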

PC-3 [5] = test: Cytotoxicity against human PC3 cells at 50 uM after 48 hrs by sulforhodamine B assay; type: functional; in short: as §1
HL-60 [6] = test: Induction of apoptosis in human HL60 cells assessed as condensation and fragmentation of nuclei at 50 uM after 30 hrs by DAPI staining based inverted fluorescence microscopy; type: functional, cell-based
In short: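 HL-60 seeded at 2 × 10^5 cells/mL in medium with 10% FCS and treated for 30 h at 37 °C, added from DMSO stock; controls got DMSO vehicle only. Air-dried smears fixed in methanol at −20 °C for 20 min, stained with DAPI 1 μg/mL in PBS for 20 min at room temperature in the dark, mounted in glycerol–PBS (1:1) and viewed by inverted fluorescence microscopy (40×).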

HCT-116 [7] = test: Cytotoxicity against human HCT116 cells at 50 uM after 48 hrs by sulforhodamine B assay; type: functional; in short: as §1
THP-1 [8] = test: Cytotoxicity against human THP1 cells at 50 uM after 48 hrs by sulforhodamine B assay; type: functional; in short: as §1
A549 [9] = test: Cytotoxicity against human A549 cells at 50 uM after 48 hrs by sulforhodamine B assay; type: functional; in short: as §1
HCT-116 [10] = test: Cytotoxicity against human HCT116 cells at 20 uM after 48 hrs by sulforhodamine B assay; type: functional
In short: (§3)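 Cells grown in RPMI-1640 with 10% FCS and 1% penicillin-G at 37 °C, 5% CO2. Seeded at 8000–14 000 cells/100 μL and exposed for 48 h. Fixed with ice-cold TCA for 1 h at 4 °C, stained with 0.4% SRB for 0.5 h at room temperature, washed with 1% acetic acid, bound dye solubilised in 10 mM Tris pH 10.05, read at 540 nm.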

THP-1 [11] = test: Cytotoxicity against human THP1 cells at 20 uM after 48 hrs by sulforhodamine B assay; type: functional; in short: as §3
A549 [12] = test: Cytotoxicity against human A549 cells at 20 uM after 48 hrs by sulforhodamine B assay; type: functional; in short: as §3
THP-1 [13] = test: Cytotoxicity against human THP1 cells at 1 uM after 48 hrs by sulforhodamine B assay; type: functional; in short: as §1
Tubulin (Homo sapiens) [14] = molecular target: T1, Tubulin (Homo sapiens); test: Stabilization of tubulin polymerization in human THP1 cells at 1 uM after 24 hrs by immunofluorescence microscopic analysis; type: cell-based; conditions: THP-1; in short: as §2
A549 [15] = test: Cytotoxicity against human A549 cells at 1 uM after 48 hrs by sulforhodamine B assay; type: functional; in short: as §1
HCT-116 [16] = test: Cytotoxicity against human HCT116 cells at 1 uM after 48 hrs by sulforhodamine B assay; type: functional; in short: as §1

| Structure (SMILES) | Activity (PC-3 [1]) [%] | Activity (HL-60 [2]) | Activity (SK-HEP1) [%] | Activity (HL-60 [3]) | microtubule disruption (Tubulin (Homo sapiens) [4]) | Activity (PC-3 [5]) [%] | Activity (HL-60 [6]) | Activity (HCT-116 [7]) [%] | Activity (THP-1 [8]) [%] | Activity (A549 [9]) [%] | Activity (HCT-116 [10]) [%] | Activity (THP-1 [11]) [%] | Activity (A549 [12]) [%] | Activity (THP-1 [13]) [%] | Activity (Tubulin (Homo sapiens) [14]) | Activity (A549 [15]) [%] | Activity (HCT-116 [16]) [%] |
| --- | --- | --- | --- | --- | --- | --- | --- | --- | --- | --- | --- | --- | --- | --- | --- | --- | --- |
| CO[C@@]12[C@H](COC(N)=O)C3=C(C(=O)C(C)=C(N)C3=O)N1C[C@@H]1N[C@@H]12 [MITOMYCIN] | 59 |  |  |  |  |  |  |  |  |  |  |  |  |  |  |  |  |
| C[C@@H]1C[C@H]2CC(=O)C[C@H](C2)O1 |  | Active | 26 | Active | Active | 23 | Active | 59 | 0 | 71 |  |  |  |  |  |  |  |
| C[C@H]1C[C@H]2CC[C@H](O)C(O)=C2C(=O)O1 |  | Active | 3 | Active | Active | 34 | Active | 35 | 40 | 35 |  |  |  |  |  |  |  |
| O=c1[nH]cc(F)c(=O)[nH]1 [FLUOROURACIL] |  |  |  |  |  |  |  |  |  |  | 55 | 84 | 22 |  |  |  |  |
| C[C@H]1C[C@H]2CCCC(O)=C2C(=O)O1 |  | Active | 23 | Active | Active | 23 | Active | 44 | 54 | 15 |  |  |  |  |  |  |  |
| CC1=C[C@H](O)[C@@H]2O[C@@H]2C1=O |  | Active | 100 | Active | Active | 22 | Active | 56 | 50 | 98 |  |  |  |  |  |  |  |
| CC(=O)O[C@H]1C(=O)[C@@]2(C)[C@H]([C@H](OC(=O)c3ccccc3)[C@]3(O)C[C@H](OC(=O)[C@H](O)[C@@H](NC(=O)c4ccccc4)c4ccccc4)C(C)=C1C3(C)C)[C@]1(OC(C)=O)CO[C@@H]1C[C@@H]2O [PACLITAXEL] |  |  |  |  |  |  |  |  |  |  |  |  |  | 71 | Active | 82 | 72 |
